The values below come from publication PMC11905928 (Cell reports. Physical science, 2024).

≈ marks a conversion by molar mass, not a printed value. Counter-ions that a name gives are not always drawn. Like-named read-outs stand apart in the source and are kept apart here.

In data set [1] the test system is C20 cells. In words: MTT cell viability, compound by itself. The data set is classed as cell-based, human. Put shortly:
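MTT assay on human microglial C20 cells, run by dose and also by incubation time at 1 uM of test compound. At least three independent experiments, each with 10 technical replicates; error bars are SDs.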

For data set [2], the target named is Aβ19–20 (FF) dimerization (Homo sapiens, UniProt P05067). Description: biochemical. To be noted: for IC50: Hill equation, FJ, 200 mM KCl.
Data set [3] concerns the target Aβ1–42 aggregation (Homo sapiens, UniProt P05067). Description: Thioflavin T. To be noted: for normalized fluorescent intensity with respect to positive control Aβ1–42+ThT: Aβ1–42 preincubated 24 h. The data set is classed as biochemical.
Data set [4] relates to neuroblastoma SH-SY5Y cells. In words: MTT cell viability, Aβ1–42 treated neuroblastoma cells. The data set is classed as cell-based. Particulars: 10 μM Aβ1–42, Figure S32.
Data set [5] is described as follows: Solubility. The data set is classed as physicochemical.
The subject of data set [6] is human microglia cells (C20 cell line). Description: MTT cell viability, protection against Aβ1–42 induced toxicity. The data set is classed as cell-based. To be noted: 48 h; for viability: C20, Aβ1–42 500 nM; for viability at 0.5 µM: Homo sapiens, Microglia.

Aβ1–42 aggregation, sequence (P05067 672-713): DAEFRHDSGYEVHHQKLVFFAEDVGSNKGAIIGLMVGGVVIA

On to `COc1cccc2c1C(=O)c1c(O)c3c(c(O)c1C2=O)C[C@@](O)(C(C)=O)C[C@@H]3O[C@H]1C[C@H](N)[C@H](O)[C@H](C)O1` [Daunorubicin hydrochloride, reference compound], for which the “toxicity of the compound by itself (in words)” value in data set [1] (C20 cells) is listed as “showed a toxicity effect by itself”. Besides, in data set [2] (IC50 on the FF-dimerization), 3.5 µM corresponded to half-maximal inhibition (IC50). Moreover, in data set [3] (after 24-h incubation, ThT 3.75 μM), the “effect on Aβ1–42 aggregation (in words)” value was “inhibitory effects”.

Regarding `Cc1c2ccncc2c(C)c2c1[nH]c1ccccc12` [Ellipticine], the “C20 cell viability at high concentrations (in words)” value in data set [1] (high-concentration range such as 5 μM, Figure S31) is given as “significantly influenced”. For the same compound, the “effect on the FF-dimerization (in words)” value in data set [2] (single-molecule screening of NIH library) is “concentration-dependent promotion effect”. Besides, the “effect on cells treated with Aβ1–42 (in words)” value in data set [4] is “protective effects”. The “normalized fluorescent intensity with respect to positive control Aβ1–42+ThT” value in data set [3] (0.2 μM compound, ThT 3.75 μM) amounted to 106%; in data set [3] (0.5 μM compound, ThT 3.75 μM), 112%. Also, the “effect on Aβ1–42 aggregation (in words)” value is on record as “inhibition effect” in data set [3] (concentration >1 μM) and “stimulator” in data set [3] (low-concentration range ≤0.5 μM). The solubility (as a rule, the concentration that dissolves in the medium under given conditions) in data set [5] (aqueous buffer) is ≤ 200 µM; in data set [5] (methanol-water (16:84 v/v), aqueous with cosolvent or surfactant or cyclodextrin), 1200 µM (≈ 296 µg/mL). Besides, the viability – broadly, a per cent measure of how many cells are alive, often set against a control – is 65% ± 3% in data set [6] (compound 0.05 μM) and 64% ± 4% in data set [6] (compound 0.1 μM). The viability at 0.5 µM in data set [6] turned out to be 61%.

Turning to `O=C(/C=C/c1ccc(O)c(O)c1)O[C@H](Cc1ccc(O)c(O)c1)C(=O)O` [Rosmarinic acid (RA), rosmarinic acid, reference compound], the IC50 (in general, the point on the concentration scale where inhibition reaches its midpoint) in data set [2] (IC50 on the FF-dimerization) is 13.1 µM. For the same compound, the viability in data set [6] (compound 1 μM) is given as 66% ± 2%; in data set [6] (compound 5 μM), 69% ± 2%. Also, in data set [6], the viability at 0.5 µM is 67%.

In data set [2] (IC50 on the FF-dimerization), `C[C@H](Cc1ccc(O)c(O)c1)[C@@H](C)Cc1ccc(O)c(O)c1` [Nordihydroguaiaretic acid (NDGA), nordihydroguaiaretic acid] had an IC50 of 107 µM.

For the compound `O=C(O[C@@H]1Cc2c(O)cc(O)cc2O[C@@H]1c1cc(O)c(O)c(O)c1)c1cc(O)c(O)c(O)c1` [Epigallocatechin gallate (EGCG), epigallocatechin gallate], the IC50 in data set [2] (read-out: IC50 on the FF-dimerization) came out at 26.3 µM.

Take `COc1cc(/C=C/C(=O)CC(=O)/C=C/c2ccc(O)c(OC)c2)ccc1O` [curcumin]: the “effect on the FF-dimerization (in words)” value in data set [2] is on record as “strong inhibition effect”.

On to `CN(C)[C@@H]1C(O)=C(C(N)=O)C(=O)[C@@]2(O)C(O)=C3C(=O)c4c(O)cccc4[C@@](C)(O)[C@H]3C[C@@H]12` [Tetracycline, tetracycline], for which, in data set [2] (IC50 on the FF-dimerization), half-maximal inhibition (IC50) required 77.6 µM.
